Hits are enriched below; roughly 1.9% of the tested compounds scored in any of these assays.
CHRM4 antagonist – antagonists of human muscarinic M4 receptor (CHRM4); P08173; CHO-hM4 cells, ACh EC80, Fluo-8 calcium fluorescence; inhibition, % at 3 µM; 0.73% of 360,000 active; AID 624125;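 active means inhibition above its plate's cutoff, the mean inhibition of sample wells plus 3 SD, cut at about 27% in these data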
Target sequence (P08173 whole entry, looked up): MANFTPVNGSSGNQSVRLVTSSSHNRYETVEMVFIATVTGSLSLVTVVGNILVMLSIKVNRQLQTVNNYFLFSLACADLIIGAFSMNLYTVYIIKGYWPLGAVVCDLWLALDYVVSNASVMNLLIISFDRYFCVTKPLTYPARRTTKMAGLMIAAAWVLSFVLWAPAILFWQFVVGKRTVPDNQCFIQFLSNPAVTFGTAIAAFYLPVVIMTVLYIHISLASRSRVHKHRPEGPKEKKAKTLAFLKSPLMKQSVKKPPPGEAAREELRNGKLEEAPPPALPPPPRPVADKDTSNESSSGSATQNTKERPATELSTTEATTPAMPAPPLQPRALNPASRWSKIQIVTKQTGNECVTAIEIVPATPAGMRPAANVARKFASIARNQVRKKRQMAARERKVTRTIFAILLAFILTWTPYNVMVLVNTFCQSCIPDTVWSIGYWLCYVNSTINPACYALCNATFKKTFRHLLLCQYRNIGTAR
CHRM4 agonist – agonists of human muscarinic M4 receptor (CHRM4). activation, % at 3 µM. P08173. CHO-K1 hM4/Gqi5, Fluo-8 calcium fluorescence; vehicle 0%, full acetylcholine response 100%. AID 624127. 0.14% of 360,000 active;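 active means activation above the run mean over all test wells plus 3 SD, cut at about 32% in these data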;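 further: peak over basal fluorescence ratio per well then scaled between controls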
CHRM5 antagonist – blocks acetylcholine activation of human M5 receptor; P08912; CHO-hM5 cells, Fluo-8 calcium fluorescence, ACh EC80; inhibition, % at 3 µM; 0.59% of 360,000 active;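 active means inhibition above a per-plate cutoff, the mean of that plate's test compounds plus 3 SD, cut at about 27% in these data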
M4 PAM – CHRM4 positive allosteric modulation | activation, % at 3 µM | P08173 | 0.4% of 360,000 active | AID 624126 | CHO-K1 hM4/Gqi5, Fluo-8 calcium fluorescence, ACh EC20; 0% = ACh EC20, 100% = maximal ACh;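 active means activation above its plate's cutoff, the mean activation of sample wells plus 3 SD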
M5 ag – CHRM5 agonism in calcium assay. CHO-K1 hM5 cells, Fluo-8 calcium fluorescence; 0% DMSO wells, 100% maximal acetylcholine response. activation, % at 3 µM. 0.19% of 360,000 active. AID 624037;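 active means activation above the run's mean over test compounds plus 3 SD, cut at about 23% in these data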;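 further: signal is peak over basal fluorescence ratio across the kinetic read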
M5 PAM – CHRM5 positive allosteric modulation; AID 624038; CHO-K1 hM5, Fluo-8 calcium, ACh EC20 PAM; 0% = ACh EC20, 100% = ACh EC100; 0.3% of 360,000 active; activation, % at 3 µM;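 active means activation above the run cutoff, the mean activation of all test compounds plus 3 SD, cut at about 18% in these data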
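Assay system: CHO-K1 hM5 cells / Incubation: Fluo-8 loading 80 min at 37 °C plus 30 min room temperature / Technique: Fluo-8 calcium dye fluorescence, kinetic read / Repeats: single replicate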
Hits are given with their value.

Results for CCCCCCn1c(O)c(C=Nc2c(C)n(C)n(-c3ccccc3)c2=O)c(=O)[nH]c1=O ?
CHRM4 antagonist: inactive; CHRM4 agonist: inactive; CHRM5 antagonist: inactive; M4 PAM: inactive; M5 ag: inactive; M5 PAM: 25

Results for Cc1[nH]c2ccc(OC(F)(F)F)cc2c1CCNCc1ccc(Cl)cc1 ?
CHRM4 antagonist: inactive; CHRM4 agonist: inactive; CHRM5 antagonist: inactive; M4 PAM: inactive; M5 ag: inactive; M5 PAM: inactive

What do the screens show for `COC(=O)C1=C(c2ccc(C(C)=O)cc2)C[C@@H]2CC[C@H]1N2C(=O)NCc1ccc(C(F)(F)F)cc1`?
CHRM4 antagonist: inactive; CHRM4 agonist: 36; CHRM5 antagonist: inactive; M4 PAM: inactive; M5 ag: 38; M5 PAM: inactive

How did O=c1[nH]c(=O)n(-c2ccccc2)c(O)c1/C=C/C=Nc1ccccc1 do in these assays?
CHRM4 antagonist: inactive; CHRM4 agonist: inactive; CHRM5 antagonist: inactive; M4 PAM: inactive; M5 ag: inactive; M5 PAM: inactive

What do the screens show for `CC(C)(C)P(=O)(N1CCOCC1)N1CCOCC1`?
CHRM4 antagonist: inactive; CHRM4 agonist: inactive; CHRM5 antagonist: inactive; M4 PAM: inactive; M5 ag: inactive; M5 PAM: inactive

Results for O=c1[nH]c(=O)n(C2CCCCC2)c(O)c1/C=C/C=Nc1ccccc1 ?
CHRM4 antagonist: inactive; CHRM4 agonist: inactive; CHRM5 antagonist: inactive; M4 PAM: inactive; M5 ag: 28; M5 PAM: inactive

How did CCOC(=O)/C(CCCN(CC)CC)=N\O do in these assays?
CHRM4 antagonist: 34; CHRM4 agonist: inactive; CHRM5 antagonist: 35; M4 PAM: inactive; M5 ag: inactive; M5 PAM: inactive

What do the screens show for `NC(=O)c1cc(N2CC2)c([N+](=O)[O-])cc1[N+](=O)[O-]`?
CHRM4 antagonist: inactive; CHRM4 agonist: inactive; CHRM5 antagonist: inactive; M4 PAM: inactive; M5 ag: inactive; M5 PAM: inactive

How did S=C=Nc1cccc(C2(N3CCCCC3)CCCCC2)c1 do in these assays?
CHRM4 antagonist: inactive; CHRM4 agonist: inactive; CHRM5 antagonist: 27; M4 PAM: inactive; M5 ag: inactive; M5 PAM: inactive

Results for CCOc1cccc(CNCCc2c(C)[nH]c3ccc(OC(F)(F)F)cc23)c1O ?
CHRM4 antagonist: 29; CHRM4 agonist: 43; CHRM5 antagonist: 42; M4 PAM: inactive; M5 ag: 24; M5 PAM: inactive

How did COc1ccc(-n2c(O)c(/C=C/C=Nc3ccccc3)c(=O)[nH]c2=O)cc1 do in these assays?
CHRM4 antagonist: inactive; CHRM4 agonist: inactive; CHRM5 antagonist: inactive; M4 PAM: inactive; M5 ag: 24; M5 PAM: inactive

Results for C[Se]C[C@@H](N)C(=O)O ?
CHRM4 antagonist: inactive; CHRM4 agonist: inactive; CHRM5 antagonist: inactive; M4 PAM: inactive; M5 ag: inactive; M5 PAM: inactive

What do the screens show for `Cc1[nH]c2ccc(OC(F)(F)F)cc2c1CCNCc1cccc([N+](=O)[O-])c1`?
CHRM4 antagonist: inactive; CHRM4 agonist: inactive; CHRM5 antagonist: 29; M4 PAM: inactive; M5 ag: inactive; M5 PAM: inactive

What do the screens show for `CCC(C#N)(CC)P(=S)(c1ccccc1)c1ccccc1`?
CHRM4 antagonist: inactive; CHRM4 agonist: inactive; CHRM5 antagonist: inactive; M4 PAM: inactive; M5 ag: inactive; M5 PAM: inactive

How did CC(C)CCP(=O)(O)c1ccccc1 do in these assays?
CHRM4 antagonist: inactive; CHRM4 agonist: inactive; CHRM5 antagonist: inactive; M4 PAM: inactive; M5 ag: inactive; M5 PAM: inactive

How did CC[n+]1c(/C=C/C=C/c2ccc(N(C)C)cc2)sc2ccccc21 do in these assays?
CHRM4 antagonist: 55; CHRM4 agonist: inactive; CHRM5 antagonist: 51; M4 PAM: inactive; M5 ag: inactive; M5 PAM: inactive

Results for CN1CCN(c2ccc(C(F)(F)F)cc2N)CC1 ?
CHRM4 antagonist: inactive; CHRM4 agonist: inactive; CHRM5 antagonist: inactive; M4 PAM: inactive; M5 ag: inactive; M5 PAM: inactive

How did O=C1OC(c2ccc(Br)cc2)=N/C1=C\N1CC2CC(C1)c1cccc(=O)n1C2 (stereo not given) do in these assays?
CHRM4 antagonist: inactive; CHRM4 agonist: inactive; CHRM5 antagonist: inactive; M4 PAM: inactive; M5 ag: inactive; M5 PAM: inactive

How did CC(CC(C#N)(c1ccccc1)c1ccccc1)N(C)C (stereo not given) do in these assays?
CHRM4 antagonist: 91; CHRM4 agonist: inactive; CHRM5 antagonist: 99; M4 PAM: inactive; M5 ag: inactive; M5 PAM: inactive

How did c1ccc(C2(N3CCCCC3)CCCCC2)cc1 do in these assays?
CHRM4 antagonist: inactive; CHRM4 agonist: inactive; CHRM5 antagonist: inactive; M4 PAM: inactive; M5 ag: inactive; M5 PAM: inactive

Results for COc1cc([C@@H]2c3cc4c(cc3[C@@H](OC)[C@H]3COC(=O)[C@H]23)OCO4)cc(OC)c1O ?
CHRM4 antagonist: inactive; CHRM4 agonist: inactive; CHRM5 antagonist: inactive; M4 PAM: inactive; M5 ag: inactive; M5 PAM: inactive

What do the screens show for `O=C1NC(=O)C(=Cc2ccc(N3CCN(C(=O)c4ccccc4)CC3)c([N+](=O)[O-])c2)C(=O)N1`?
CHRM4 antagonist: 48; CHRM4 agonist: 41; CHRM5 antagonist: inactive; M4 PAM: 54; M5 ag: inactive; M5 PAM: inactive

What do the screens show for `O=C1OC(c2ccc(Cl)cc2)=N/C1=C\N1CC2CC(C1)c1cccc(=O)n1C2` (stereo not given)?
CHRM4 antagonist: inactive; CHRM4 agonist: inactive; CHRM5 antagonist: inactive; M4 PAM: inactive; M5 ag: inactive; M5 PAM: 22

How did O=C(c1cc(F)ccc1F)C1CCCN(CCCc2ccccc2)C1 (stereo not given) do in these assays?
CHRM4 antagonist: 32; CHRM4 agonist: inactive; CHRM5 antagonist: inactive; M4 PAM: inactive; M5 ag: inactive; M5 PAM: inactive

What do the screens show for `O=P(Oc1ccccc1)(N1CCOCC1)N1CCOCC1`?
CHRM4 antagonist: inactive; CHRM4 agonist: inactive; CHRM5 antagonist: inactive; M4 PAM: 15; M5 ag: inactive; M5 PAM: inactive

What do the screens show for `Cc1c(N=Cc2c(O)n(CCc3ccccc3)c(=O)[nH]c2=O)c(=O)n(-c2ccccc2)n1C`?
CHRM4 antagonist: inactive; CHRM4 agonist: inactive; CHRM5 antagonist: inactive; M4 PAM: inactive; M5 ag: inactive; M5 PAM: inactive

What do the screens show for `CC(=O)OC(C)(C)/C=C/C(=O)C(C)(O)C1C(O)CC2(C)C3CC=C4C(CC(O)C(=O)C4(C)C)C3(C)C(=O)CC12C` (stereo not given)?
CHRM4 antagonist: inactive; CHRM4 agonist: inactive; CHRM5 antagonist: inactive; M4 PAM: 16; M5 ag: inactive; M5 PAM: inactive

Results for N[C@@H](CCl)C(=O)O ?
CHRM4 antagonist: 51; CHRM4 agonist: inactive; CHRM5 antagonist: inactive; M4 PAM: inactive; M5 ag: inactive; M5 PAM: inactive
